Key:
Plasmodium falciparum [1] = assay: Gametocytocidal activity against Plasmodium falciparum after 72 hrs by Alamar Blue assay; type: functional, organism-based
Plasmodium falciparum [2] = assay: Antimalarial activity against chloroquine-sensitive asexual blood stage of Plasmodium falciparum 3D7 infected in RBC after 72 hrs by SYBR Green assay; type: functional, organism-based; details: 3D7, 72 h
Method in brief: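 Asexual blood-stage P. falciparum 3D7 (chloroquine-sensitive) parasites. 1536-well format, 11-point dose-response, duplicate tests. Torin 2 served as positive control and DMSO as negative control.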

Plasmodium falciparum [3] = assay: Gametocytocidal activity against chloroquine-sensitive late gametocytic stage (III to V) of Plasmodium falciparum 3D7 after 72 hrs by Alamar Blue assay; type: functional, organism-based; details: 3D7, 72 h
Method in brief: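 Late-stage (III–V) P. falciparum 3D7 gametocytes. AlamarBlue redox indicator reads cytosolic metabolic activity as a measure of gametocyte viability. 1536-well format, 11-point dose-response, duplicates. Torin 2 positive control, DMSO negative control.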

HepG2 = assay: Cytotoxicity against human HepG2 cells assessed as cell viability after 24 hrs; type: cell-based; details: HepG2, 24 h
Method in brief: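 HepG2 cell viability as general cytotoxicity. 1536-well, 11-point dose-response in duplicate, top concentration 46 μM. Torin 2 positive control, DMSO negative control.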

Plasmodium falciparum [4] = assay: Selectivity ratio of IC50 for chloroquine-sensitive late gametocytic stage (III to V) of Plasmodium falciparum 3D7 to IC50 for chloroquine-sensitive asexual blood stage of Plasmodium falciparum 3D7; type: functional

Work on Nc1ccc(-c2ccc3ncc4ccc(=O)n(-c5cccc(C(F)(F)F)c5)c4c3c2)cn1 yielded an IC50 (Plasmodium falciparum [1]) of 8 nM.
Cc1ccc(-c2ccc3ncc4c(c3c2)n(-c2cccc(C(F)(F)F)c2)c(=O)n4C)cc1 was tested, and the IC50 (Plasmodium falciparum [2]) was 733 nM, the IC50 (Plasmodium falciparum [3]) was 524 nM and the IC50 (HepG2) was > 45000 nM. The “Ratio IC50” value (Plasmodium falciparum [4]) was 1.

— ChEMBL document CHEMBL3797182, “In vitro evaluation of imidazo[4,5-c]quinolin-2-ones as gametocytocidal antimalarial agents” (Bioorg Med Chem Lett, 2016)
